Consider 5 compounds from publication PMC7489285 (Molecular cancer therapeutics, 2012).

Bounds are passed on as bounds.

The conditions of series [1]: mice, favorable half-life; cited from earlier work.
Series [2] relates to breast cancer brain metastases. The conditions noted are these: phase II, cited from earlier work.
Series [3] has as its system 231-BR cells. The series can be described thus: MTT in vitro cytotoxicity assay. It counts as cell-based. The conditions noted are these: Homo sapiens, 72 h, read-out: IC50 values and maximal toxicity. Put shortly: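 231-BR cells seeded at 2,000/well 24 h before compound addition. Ethanol drug stocks were serially diluted into culture medium and added to triplicate wells, then cultured 72 h. Viable cells were read by MTT, normalized to drug-free viable cells at endpoint. At least 3 independent experiments.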

Series [4] deals with experimental brain metastases. The conditions noted are these: 2 experimental brain metastasis models, radiolabeled drug; cited from earlier work.
Series [5] concerns intracerebrally implanted MDA-MB-435, Lu7187 and Lu7466 tumor cells. The settings on record: cited from earlier work; for growth of intracerebrally implanted tumor cells: MDA-MB-435, Lu7187 and Lu7466 cells.
For series [6], the system named is 231-BR brain metastases. Kind of series: experimental brain metastasis model. It counts as in vivo, mouse.
For series [7], the system named is 231-BR primary tumors. The series can be described thus: breast primary tumor model. It counts as in vivo, mouse.
Series [8] deals with breast cancer brain metastases. The conditions noted are these: phase II, cited from earlier work. This is another data set of the same source.
Series [9] deals with neuronal tubulin. The series can be described thus: fluorescence-enhanced tubulin polymerization assay. It counts as biochemical. The conditions noted are these: ratio of tubulin polymerization ED50 values.

As for `C/C(=C\c1csc(C)n1)[C@@H]1C[C@@H]2O[C@]2(C)CCC[C@H](C)[C@H](O)[C@@H](C)C(=O)C(C)(C)[C@@H](O)CC(=O)O1` [patupilone], the brain distribution result in series [1] is “Significant brain distribution”. Besides, the “partial responses, patients” value in series [2] (6 of 31) is reported as 19%. For the same compound, the “stable disease, patients” value in series [2] (9 of 31) is 29%. In [2], the “incidence of peripheral neuropathy” value was 27%.
Regarding `CC(=O)O[C@H]1C(=O)[C@@]2(C)[C@H]([C@H](OC(=O)c3ccccc3)[C@]3(O)C[C@H](OC(=O)[C@H](O)[C@@H](NC(=O)c4ccccc4)c4ccccc4)C(C)=C1C3(C)C)[C@]1(OC(C)=O)CO[C@@H]1C[C@@H]2O` [Paclitaxel], the IC50 in series [3] was below 10 nM. In series [4], the “experimental lesions with sufficient uptake to show a cytotoxic response” value is listed as 10%. The “growth of intracerebrally implanted tumor cells” value in [5] was “nonsignificant effects”. The “prevention of brain metastatic colonization” value in [6] (18 mg/kg ×3, early or late, all points not significant) is reported as “ineffective”. The “Ki67-positive 231-BR cells in brain metastases (proliferation), mean” value in series [6] (day 28, 48 hours after final late 18 mg/kg treatment, vehicle 56.0% ± 2.22%) is listed as 54.4% ± 1.91%. The “amount of acetylated tubulin-α in primary tumors” value in series [7] (18 mg/kg i.v. every 4 days ×3, immunofluorescence) is on record as “increase”. In addition, the “estimated tumor growth rate (slope) of log10 tumor volume” value in series [7] (18 mg/kg i.v. every 4 days ×3 from day 37, days 41 to 48) is recorded as −0.0450 ± 0.00743.
For `C=CC[C@H]1C(=O)C(C)(C)[C@@H](O)CC(=O)O[C@H](c2ccc3sc(C)nc3c2)C[C@@H]2O[C@]2(C)CCC[C@H](C)[C@@H]1O` [Sagopilone], in [5], the “growth of intracerebrally implanted tumor cells” value is recorded as “reduced the growth” and the weight loss is on record as 6%. Besides, the BBB penetration entry in [5] (mice, favorable AUC and half-life) is reported as “crossed the BBB”. For the same compound, in series [8] (progressive brain metastases after whole brain radiation therapy, two patients), the “patients achieving partial responses” value is recorded as 13.3%. In addition, in series [8], the median progression-free survival is 1.4 months and the overall survival is listed as 5.3 months.
As for `CC(=O)O[C@@]12CO[C@@H]1C[C@H](O)[C@@]1(C)C(=O)[C@H](O)C3=C(C)[C@@H](OC(=O)[C@H](O)[C@@H](NC(=O)OC(C)(C)C)c4ccccc4)C[C@@](O)([C@@H](OC(=O)c4ccccc4)[C@H]21)C3(C)C` [Docetaxel], in series [3], the IC50 is below 10 nM. Moreover, in [9], the “ED50 compound/ ED50 paclitaxel” value was 1.07.
On to `C/C(=C\c1csc(C)n1)[C@@H]1C[C@@H]2O[C@]2(C)CCC[C@H](C)[C@H](O)[C@@H](C)C(=O)C(C)(C)[C@@H](O)CC(=O)N1` [ixabepilone], for which, in series [3], the IC50 was below 10 nM. The “toxicity of initial doses” value in [6] (mice, initial 2 doses of 5 mg/kg) was “significant toxicity”.

A word on the IC50: it is the concentration at which inhibition is half-maximal.
